From ChEMBL document CHEMBL1157704, “Potent activity against K562 cells by polyamide-seco-CBI conjugates targeting histone H4 genes” (Bioorg Med Chem, 2010)

Tests used:
Assay type in all cases: functional
K562 [1] = assay: Effect on FERMT2 gene expression in human K562 cells assessed as change in mRNA transcript expression at 10 nM after 48 hrs by DNA microarray analysis relative to control
Outline: (§1)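 Transcripts were profiled on Affymetrix GeneChip Human Gene 1.0 ST arrays in K562 cells treated at 10 nM. Treated cells were collected at 6, 12, 24 and 48 h; untreated controls were collected at 48 h. Transcripts changed at least twofold versus control were scored.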

K562 [2] = assay: Effect on HIST1H4B gene expression in human K562 cells assessed as down-regulation of mRNA transcript expression at 10 nM after 48 hrs by DNA microarray analysis relative to control; outline: as §1
K562 [3] = assay: Effect on ANKRD20B gene expression in human K562 cells assessed as change in mRNA transcript expression at 10 nM after 48 hrs by DNA microarray analysis relative to control; outline: as §1
K562 [4] = assay: Effect on EGR1 gene expression in human K562 cells assessed as change in mRNA transcript expression at 10 nM after 48 hrs by DNA microarray analysis relative to control; outline: as §1
K562 [5] = assay: Induction of apoptosis in human K562 cells assessed as viable cells at 250 nM after 48 hrs by annexin-V FITC and propidium iodide staining-based FACS analysis; settings: K562, 48 h, read-out: Activity
Outline: (§2)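 Treated K562 cells […] stained with Annexin V-FITC/propidium iodide. Apoptosis was scored by two-dimensional flow cytometry at a core FACS facility.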

K562 [6] = assay: Effect on RNU5E gene expression in human K562 cells assessed as change in mRNA transcript expression at 10 nM after 48 hrs by DNA microarray analysis relative to control
Outline: (§3)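 K562 CML cells (b3a2 Bcr-Abl) in standard ATCC-recommended culture, exposed once to 10 nM conjugate and harvested at 48 h. Untreated controls were also collected at 48 h. Transcripts were profiled on Human Gene 1.0 ST whole-genome oligonucleotide arrays, and each treated level was expressed relative to the untreated control, with a cutoff of at least twofold change.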

K562 [7] = assay: Effect on INPP5D gene expression in human K562 cells assessed as change in mRNA transcript expression at 10 nM after 48 hrs by DNA microarray analysis relative to control; outline: as §3
K562 [8] = assay: Effect on FLJ21767 gene expression in human K562 cells assessed as change in mRNA transcript expression at 10 nM after 48 hrs by DNA microarray analysis relative to control; outline: as §1
K562 [9] = assay: Effect on COMMD10 gene expression in human K562 cells assessed as change in mRNA transcript expression at 10 nM after 48 hrs by DNA microarray analysis relative to control; outline: as §1
K562 [10] = assay: Effect on DIAPH2 gene expression in human K562 cells assessed as change in mRNA transcript expression at 10 nM after 48 hrs by DNA microarray analysis relative to control; outline: as §1
K562 [11] = assay: Induction of apoptosis in human K562 cells assessed as early apoptotic cells at 250 nM after 48 hrs by annexin-V FITC and propidium iodide staining-based FACS analysis; outline: as §2
K562 [12] = assay: Effect on PRF1 gene expression in human K562 cells assessed as change in mRNA transcript expression at 10 nM after 48 hrs by DNA microarray analysis relative to control; outline: as §3
K562 [13] = assay: Effect on INPP1 gene expression in human K562 cells assessed as change in mRNA transcript expression at 10 nM after 48 hrs by DNA microarray analysis relative to control; outline: as §3
K562 [14] = assay: Effect on HIST1H4K gene expression in human K562 cells assessed as down-regulation of mRNA transcript expression at 10 nM after 48 hrs by DNA microarray analysis relative to control; outline: as §3
K562 [15] = assay: Effect on EXOC6B gene expression in human K562 cells assessed as change in mRNA transcript expression at 10 nM after 48 hrs by DNA microarray analysis relative to control; outline: as §1
K562 [16] = assay: Effect on HIST1H4D gene expression in human K562 cells assessed as down-regulation of mRNA transcript expression at 10 nM after 48 hrs by DNA microarray analysis relative to control; outline: as §1
K562 [17] = assay: Effect on NET1 gene expression in human K562 cells assessed as change in mRNA transcript expression at 10 nM after 48 hrs by DNA microarray analysis relative to control; outline: as §3
K562 [18] = assay: Effect on FER gene expression in human K562 cells assessed as change in mRNA transcript expression at 10 nM after 48 hrs by DNA microarray analysis relative to control; outline: as §1
K562 [19] = assay: Effect on HIST1H4H gene expression in human K562 cells assessed as down-regulation of mRNA transcript expression at 10 nM after 48 hrs by DNA microarray analysis relative to control; outline: as §3
K562 [20] = assay: Effect on TDRG1 gene expression in human K562 cells assessed as change in mRNA transcript expression at 10 nM after 48 hrs by DNA microarray analysis relative to control; outline: as §3
K562 [21] = assay: Effect on HSPA1B gene expression in human K562 cells assessed as change in mRNA transcript expression at 10 nM after 48 hrs by DNA microarray analysis relative to control; outline: as §3
K562 [22] = assay: Effect on TCN1 gene expression in human K562 cells assessed as change in mRNA transcript expression at 10 nM after 48 hrs by DNA microarray analysis relative to control; outline: as §3
K562 [23] = assay: Effect on HIST1H1D gene expression in human K562 cells assessed as change in mRNA transcript expression at 10 nM after 48 hrs by DNA microarray analysis relative to control; outline: as §1
K562 [24] = assay: Effect on STAG1 gene expression in human K562 cells assessed as change in mRNA transcript expression at 10 nM after 48 hrs by DNA microarray analysis relative to control; outline: as §3
K562 [25] = assay: Effect on TRIB3 gene expression in human K562 cells assessed as change in mRNA transcript expression at 10 nM after 48 hrs by DNA microarray analysis relative to control
Outline: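 K562 CML cells (b3a2 Bcr-Abl) kept under standard culture conditions were exposed to 10 nM conjugate and harvested at 6, 12, 24 and 48 h. Untreated controls were harvested at 48 h. Whole-transcript oligonucleotide microarray profiling was done, and changes of at least twofold versus control were scored.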

K562 [26] = assay: Effect on SLC4A1 gene expression in human K562 cells assessed as change in mRNA transcript expression at 10 nM after 48 hrs by DNA microarray analysis relative to control; outline: as §3
K562 [27] = assay: Downregulation of histone H4C mRNA expression in human K562 cells at 250 nM after 48 hrs by real-time PCR analysis
Outline: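 Treated K562 cells were assayed by one-step real-time RT-PCR. Reverse transcription ran 50 °C for 10 min, then hot-start polymerase activation at 95 °C for 15 min. Cycling was 45 cycles of 95 °C 15 s, 55 °C 30 s and 72 °C 30 s. Levels were normalized to GAPDH mRNA; error shown as standard deviation.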

K562 [28] = assay: Effect on CLGN gene expression in human K562 cells assessed as change in mRNA transcript expression at 10 nM after 48 hrs by DNA microarray analysis relative to control; outline: as §1

Q: Which “fold change (FC)” value (K562 [1]) does the source give for `CC(=O)Nc1cn(C)c(C(=O)Nc2cn(C)c(C(=O)NCCC(=O)Nc3cn(C)c(C(=O)NCCCC(=O)Nc4cc(C(=O)Nc5cn(C)c(C(=O)Nc6ccc7[nH]c(C(=O)N8CC(CCl)c9c8cc(O)c8ccccc98)cc7c6)n5)n(C)c4)n3)n2)n1` (stereo not drawn) here?
A: >=2

Q: And the “fold change (FC)” value (K562 [2])?
A: 3.91

Q: What about the “fold change (FC)” value (K562 [3]) of the same compound?
A: >=2

Q: And the “fold change (FC)” value (K562 [4])?
A: >=2

Q: And the viability at 0.25 µM (K562 [5])?
A: 71.8%

Q: What about the “fold change (FC)” value (K562 [6]) of the same compound?
A: >=2

Q: And the “fold change (FC)” value (K562 [7])?
A: >=2

Q: What about the “fold change (FC)” value (K562 [8]) of the same compound?
A: >=2

Q: What about the “fold change (FC)” value (K562 [9]) of the same compound?
A: >=2

Q: And the “fold change (FC)” value (K562 [10])?
A: >=2

Q: And the Activity (K562 [11])?
A: 17.1%

Q: And the “fold change (FC)” value (K562 [12])?
A: >=2

Q: What about the “fold change (FC)” value (K562 [13]) of the same compound?
A: >=2

Q: What about the “fold change (FC)” value (K562 [14]) of the same compound?
A: 2.71

Q: What about the “fold change (FC)” value (K562 [15]) of the same compound?
A: >=2

Q: What about the “fold change (FC)” value (K562 [16]) of the same compound?
A: 2.43

Q: And the “fold change (FC)” value (K562 [17])?
A: >=2

Q: And the “fold change (FC)” value (K562 [18])?
A: >=2

Q: What about the “fold change (FC)” value (K562 [19]) of the same compound?
A: 2.11

Q: What about the “fold change (FC)” value (K562 [20]) of the same compound?
A: >=2

Q: And the “fold change (FC)” value (K562 [21])?
A: >=2

Q: And the “fold change (FC)” value (K562 [22])?
A: >=2

Q: What about the “fold change (FC)” value (K562 [23]) of the same compound?
A: >=2

Q: What about the “fold change (FC)” value (K562 [24]) of the same compound?
A: >=2

Q: What about the “fold change (FC)” value (K562 [25]) of the same compound?
A: >=2

Q: And the “fold change (FC)” value (K562 [26])?
A: >=2

Q: What about the Activity (K562 [27]) of the same compound?
A: 93%

Q: What about the “fold change (FC)” value (K562 [28]) of the same compound?
A: >=2
